Reference: ChEMBL document CHEMBL1136726, “Synthesis and characterization of iodine-123 labeled 2beta-carbomethoxy-3beta-(4'-((Z)-2-iodoethenyl)phenyl)nortropane. A ligand for in vivo imaging of serotonin transporters by single-photon-emission tomography” (J Med Chem, 2003)

Assays:
Rattus norvegicus [1] = experiment: Ratio of distribution of radioactivity in rat brain region striatum and cerebellum 60 min after intravenous administration of iodine labeled compound in presence of reboxetine blocker in study 2; format: ADME, organism-based; details: in vivo, 1 h
Rattus norvegicus [2] = experiment: Distribution of radioactivity in rat brain prefrontal cortex 5 min after intravenous administration of iodine labeled compound; format: ADME, organism-based; details: in vivo
In short: (§1)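 Male Sprague–Dawley rats (225–300 g) under ketamine received 10 µCi radioligand iv (tail vein) in 10% EtOH/saline. Hypothalamus, prefrontal cortex, striatum, pons and cerebellum were dissected, weighed and gamma-counted. % injected dose/g was taken from decay-corrected counts versus diluted dose. Mean ± SE and range, n=5 (5, 30 min) or 4 (60, 120 min).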

Rattus norvegicus [3] = experiment: Distribution of radioactivity in rat brain pons 60 min after intravenous administration of iodine labeled compound; format: ADME, organism-based; details: in vivo, 1 h; in short: as §1
Rattus norvegicus [4] = experiment: Ratio of distribution of radioactivity in rat brain prefrontal cortex and cerebellum 120 min after intravenous administration of iodine labeled compound; format: ADME, organism-based; details: in vivo, 2 h
In short: (§2)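 Male Sprague–Dawley rats (225–300 g) under ketamine anaesthesia were given [123I]ZIENT (10 μCi) in 0.2 mL 10% EtOH/0.9% NaCl into the tail vein, with a saline flush. Hypothalamus, prefrontal cortex, striatum, pons and cerebellum were dissected and gamma-counted. % injected dose/g came from decay-corrected counts against the diluted injected dose, and region/cerebellum ratios were taken from these. Mean ± SE, n=4–5.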

Rattus norvegicus [5] = experiment: Ratio of distribution of radioactivity in rat brain hypothalamus and cerebellum 120 min after intravenous administration of iodine labeled compound; format: ADME, organism-based; details: in vivo, 2 h; in short: as §2
Rattus norvegicus [6] = experiment: Distribution of radioactivity in rat lung 5 min after intravenous administration of iodine labeled compound; format: ADME, organism-based; details: in vivo
In short: (§3)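 Tail-vein injection of [123I]ZIENT (10 μCi in 0.2 mL 10% EtOH/0.9% NaCl, then 0.4 mL saline flush) into ketamine-anaesthetised male Sprague–Dawley rats (225–300 g). Animals were killed by cardiac excision at set times. Organs were excised, rinsed, blotted, weighed and gamma-counted. % dose/g was calculated against diluted aliquots of injectate. Mean ± SE, n=4–5.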

Rattus norvegicus [7] = experiment: Distribution of radioactivity in rat thyroid 5 min after intravenous administration of iodine labeled compound; format: ADME, organism-based, Thyroid gland; details: in vivo; in short: as §3
Rattus norvegicus [8] = experiment: Distribution of radioactivity in rat brain region frontal cortex 60 min after intravenous administration of iodine labeled compound in presence of fluvoxamine blocker in study 1; format: ADME, organism-based; details: in vivo, 1 h
In short: (§4)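 Male Sprague–Dawley rats (250–300 g), ketamine-anesthetized. Blocker (2 mg/kg) or none was given iv 15 min before tail-vein radioligand (10 µCi in 0.2 mL 10% EtOH/saline). Rats were killed at 60 min with im pentobarbital. Brain regions were dissected, weighed and gamma-counted. % dose/g was taken from decay-corrected, background-subtracted counts versus the injected dose.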

Rattus norvegicus [9] = experiment: Distribution of radioactivity in rat spleen 5 min after intravenous administration of iodine labeled compound; format: ADME, organism-based; details: in vivo; in short: as §3
Rattus norvegicus [10] = experiment: Distribution of radioactivity in rat brain cerebellum 5 min after intravenous administration of iodine labeled compound; format: ADME, organism-based; details: in vivo; in short: as §1
Rattus norvegicus [11] = experiment: Ratio of distribution of radioactivity in rat brain region prefrontal cortex and cerebellum 60 min after intravenous administration of iodine labeled compound in presence of fluvoxamine blocker in study 1; format: ADME, organism-based; details: in vivo, 1 h
Rattus norvegicus [12] = experiment: Ratio of distribution of radioactivity in rat brain region striatum and cerebellum 60 min after intravenous administration of iodine labeled compound in presence of fluvoxamine blocker in study 1; format: ADME, organism-based; details: in vivo, 1 h
Rattus norvegicus [13] = experiment: Distribution of radioactivity in rat brain region cerebellum 60 min after intravenous administration of iodine labeled compound in presence of reboxetine blocker in study 2; format: ADME, organism-based; details: in vivo, 1 h; in short: as §4
Rattus norvegicus [14] = experiment: Distribution of radioactivity in rat brain region prefrontal cortex 60 min after intravenous administration of iodine labeled compound in presence of fluvoxamine blocker in study 1; format: ADME, organism-based; details: in vivo, 1 h; in short: as §4
Rattus norvegicus [15] = experiment: Distribution of radioactivity in rat blood 60 min after intravenous administration of iodine labeled compound; format: ADME, organism-based; details: in vivo, 1 h
In short: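 Male Sprague–Dawley rats (225–300 g) under ketamine received 10 µCi radioligand in 0.2 mL 10% EtOH/0.9% NaCl via tail vein, then a saline flush. Killed by cardiac excision at set times. Organs were excised, weighed and gamma-counted. % dose/g was taken against diluted injectate. Mean ± SE and range, n=4 (5 min) or 5 (30–120 min).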

Rattus norvegicus [16] = experiment: Distribution of radioactivity in rat brain region frontal cortex 60 min after intravenous administration of iodine labeled compound in absence of blocker in study 2; format: ADME, organism-based; details: in vivo, 1 h; in short: as §4
Rattus norvegicus [17] = experiment: Ratio of distribution of radioactivity in rat brain striatum and cerebellum 30 min after intravenous administration of iodine labeled compound; format: ADME, organism-based; details: in vivo, 0.5 h
In short: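 Male Sprague–Dawley rats (225–300 g), ketamine anesthesia, injected via tail vein with [123I]ZIENT (10 μCi in 0.2 mL 10% EtOH/0.9% NaCl, 0.4 mL saline flush). Killed at 5, 30, 60 or 120 min. Striatum and cerebellum dissected, weighed, γ-counted. Decay-corrected %injected dose/g taken against diluted injectate. Ratio is striatum over cerebellum. Four or five rats per time point, mean ± standard error.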

Rattus norvegicus [18] = experiment: Ratio of distribution of radioactivity in rat brain region striatum and cerebellum 60 min after intravenous administration of iodine labeled compound in absence of blocker in study 2; format: ADME, organism-based; details: in vivo, 1 h
Rattus norvegicus [19] = experiment: Distribution of radioactivity in rat thyroid 120 min after intravenous administration of iodine labeled compound; format: ADME, organism-based, Thyroid gland; details: in vivo, 2 h; in short: as §3
Rattus norvegicus [20] = experiment: Ratio of distribution of radioactivity in rat brain region prefrontal cortex and cerebellum 60 min after intravenous administration of iodine labeled compound in absence of blocker in study 2; format: ADME, organism-based; details: in vivo, 1 h
Rattus norvegicus [21] = experiment: Ratio of distribution of radioactivity in rat brain hypothalamus and cerebellum 60 min after intravenous administration of iodine labeled compound; format: ADME, organism-based; details: in vivo, 1 h; in short: as §2
Rattus norvegicus [22] = experiment: Distribution of radioactivity in rat testis 120 min after intravenous administration of iodine labeled compound; format: ADME, organism-based; details: in vivo, 2 h; in short: as §3
Rattus norvegicus [23] = experiment: Ratio of distribution of radioactivity in rat brain region pons and cerebellum 60 min after intravenous administration of iodine labeled compound in presence of reboxetine blocker in study 2; format: ADME, organism-based; details: in vivo, 1 h
Rattus norvegicus [24] = experiment: Distribution of radioactivity in rat brain region prefrontal cortex 60 min after intravenous administration of iodine labeled compound in absence of blocker in study 2; format: ADME, organism-based; details: in vivo, 1 h; in short: as §4
Rattus norvegicus [25] = experiment: Ratio of distribution of radioactivity in rat brain region prefrontal cortex and cerebellum 60 min after intravenous administration of iodine labeled compound in absence of blocker in study 1; format: ADME, organism-based; details: in vivo, 1 h
Rattus norvegicus [26] = experiment: Ratio of distribution of radioactivity in rat brain region striatum and cerebellum 60 min after intravenous administration of iodine labeled compound in absence of blocker in study 1; format: ADME, organism-based; details: in vivo, 1 h
Rattus norvegicus [27] = experiment: Distribution of radioactivity in rat heart 30 min after intravenous administration of iodine labeled compound; format: ADME, organism-based; details: in vivo, 0.5 h; in short: as §3
Rattus norvegicus [28] = experiment: Ratio of distribution of radioactivity in rat brain region hypothalamus and cerebellum 60 min after intravenous administration of iodine labeled compound in presence of RTI-113 blocker in study 1; format: ADME, organism-based; details: in vivo, 1 h
Rattus norvegicus [29] = experiment: Distribution of radioactivity in rat spleen 120 min after intravenous administration of iodine labeled compound; format: ADME, organism-based; details: in vivo, 2 h; in short: as §3
[30] = target: Sodium-dependent noradrenaline transporter (Homo sapiens, UniProt P23975); experiment: In vitro competitive binding versus [3H]- […] in murine kidney cells transfected with cDNA for human norepinephrine transporter (NET); format: cell-based
Chain of Sodium-dependent noradrenaline transporter (P23975 whole entry): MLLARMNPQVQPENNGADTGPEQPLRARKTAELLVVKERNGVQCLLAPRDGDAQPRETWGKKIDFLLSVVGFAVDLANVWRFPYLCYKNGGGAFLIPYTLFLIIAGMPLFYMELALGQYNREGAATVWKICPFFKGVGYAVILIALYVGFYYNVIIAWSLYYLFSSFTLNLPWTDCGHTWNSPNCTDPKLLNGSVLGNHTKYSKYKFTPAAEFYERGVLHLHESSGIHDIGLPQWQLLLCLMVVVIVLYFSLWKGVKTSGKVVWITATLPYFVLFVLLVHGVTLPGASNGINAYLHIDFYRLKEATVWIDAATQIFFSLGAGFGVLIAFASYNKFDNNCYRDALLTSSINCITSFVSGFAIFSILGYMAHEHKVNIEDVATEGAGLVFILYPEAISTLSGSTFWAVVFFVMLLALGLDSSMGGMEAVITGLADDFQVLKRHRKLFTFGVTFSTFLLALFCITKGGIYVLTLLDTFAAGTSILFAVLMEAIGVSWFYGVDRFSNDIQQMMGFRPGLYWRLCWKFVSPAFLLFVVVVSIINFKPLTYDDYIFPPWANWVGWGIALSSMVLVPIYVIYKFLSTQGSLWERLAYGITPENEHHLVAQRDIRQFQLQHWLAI

Rattus norvegicus [31] = experiment: Ratio of distribution of radioactivity in rat brain region prefrontal cortex and cerebellum 60 min after intravenous administration of iodine labeled compound in presence of reboxetine blocker in study 2; format: ADME, organism-based; details: in vivo, 1 h
Rattus norvegicus [32] = experiment: Distribution of radioactivity in rat liver 5 min after intravenous administration of iodine labeled compound; format: ADME, organism-based; details: in vivo; in short: as §3

With `COC(=O)[C@@H]1C2CCC(C[C@@H]1c1ccc(/C=C\I)cc1)N2` (some centres not stated) the “Distribution (dose/g)” value (Rattus norvegicus [1]) was 3.04%, the “Distribution (dose/g)” value (Rattus norvegicus [2]) was 0.77% and the “Distribution (dose/g)” value (Rattus norvegicus [3]) was 0.59%. For the same molecule, the “Distribution (dose/g)” value (Rattus norvegicus [4]) was 4.08%, the “Distribution (dose/g)” value (Rattus norvegicus [5]) was 4.92% and the “Distribution (dose/g)” value (Rattus norvegicus [6]) was 4.96%. For the same molecule, the “Distribution (dose/g)” value (Rattus norvegicus [7]) was 0.17%, the “Distribution (dose/g)” value (Rattus norvegicus [8]) was 0.27% and the “Distribution (dose/g)” value (Rattus norvegicus [9]) was 1.81%. For the same molecule, the “Distribution (dose/g)” value (Rattus norvegicus [10]) was 0.53%, the “Distribution (dose/g)” value (Rattus norvegicus [11]) was 1.65% and the “Distribution (dose/g)” value (Rattus norvegicus [12]) was 1.76%. The “Distribution (dose/g)” value (Rattus norvegicus [13]) was 0.23%, the “Distribution (dose/g)” value (Rattus norvegicus [14]) was 0.28% and the “Distribution (dose/g)” value (Rattus norvegicus [15]) was 0.37%. The “Distribution (dose/g)” value (Rattus norvegicus [16]) was 0.59%, the “Distribution (dose/g)” value (Rattus norvegicus [17]) was 2.25% and the “Distribution (dose/g)” value (Rattus norvegicus [18]) was 3.32%. For the same molecule, the “Distribution (dose/g)” value (Rattus norvegicus [19]) was 1.87%, the “Distribution (dose/g)” value (Rattus norvegicus [20]) was 3.89% and the “Distribution (dose/g)” value (Rattus norvegicus [21]) was 3.08%. For the same molecule, the “Distribution (dose/g)” value (Rattus norvegicus [22]) was 0.31%, the “Distribution (dose/g)” value (Rattus norvegicus [23]) was 2.35% and the “Distribution (dose/g)” value (Rattus norvegicus [24]) was 0.74%. The “Distribution (dose/g)” value (Rattus norvegicus [25]) was 3.88%, the “Distribution (dose/g)” value (Rattus norvegicus [26]) was 3.17% and the “Distribution (dose/g)” value (Rattus norvegicus [27]) was 0.36%. For the same molecule, the “Distribution (dose/g)” value (Rattus norvegicus [28]) was 3.2%, the “Distribution (dose/g)” value (Rattus norvegicus [29]) was 0.43% and the Ki [30] was 24 nM. For the same molecule, the “Distribution (dose/g)” value (Rattus norvegicus [31]) was 3.07% and the “Distribution (dose/g)” value (Rattus norvegicus [32]) was 0.38%.
